Results: paper PMC4166031 (Bioconjugate Chemistry, 2014)

Columns and labels:
[1] = tested on: U87MG human glioma xenografts; assay: Biodistribution in athymic nude mice bearing U87MG glioma xenografts; type: in vivo
[2] = as above; type: in vivo; settings: female, athymic nu/nu, mouse, iv, total radioactivity
[3] = Solution stability in the kit matrix by radio-HPLC; type: physicochemical; settings: kit matrix (TPPTS, tricine, mannitol, succinate buffer); monitored by radio-HPLC for 6 h
U87MG glioma xenografts = assay: SPECT/CT quantification of tumor uptake, U87MG glioma model; type: in vivo, athymic nude mice; settings: ~37 MBq i.v., SPECT/CT at 60 min p.i.
Summary of the method: (§1)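 Mice bearing U87MG glioma and MDA-MB-231 breast xenografts (4 weeks post-inoculation) got ~37 MBq 99mTc radiotracer (not HPLC-purified) in 0.1 mL saline by tail vein, under ~2.0% isoflurane. Multi-pinhole SPECT (75 projections over 30 min per frame, 2 frames), then CT at 45 kV, 500 μA. Tumors delineated on CT/SPECT; activity taken from a γ-counter-calibrated source standard curve, as %ID/cm3.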

[4] = SPECT/CT quantification of tumor uptake, MDA-MB-231 breast tumor model; type: in vivo, athymic nude mice; settings: athymic nude, mouse, iv, 37 MBq, total radioactivity
Summary of the method: as §1

[5] = 5 min p.i., U87MG glioma-bearing athymic nude mice

| SMILES | tissue uptake at 0.5 h ([2]; lungs, 0.1 MBq) | tissue uptake at 1 h ([2]; lungs, 0.1 MBq) | tissue uptake at 2 h ([2]; lungs, 0.1 MBq) | tissue uptake at 0.5 h ([2]; muscle, 0.1 MBq) | tissue uptake at 1 h ([2]; muscle, 0.1 MBq) | tissue uptake at 2 h ([2]; muscle, 0.1 MBq) | tissue uptake at 0.5 h ([2]; spleen, 0.1 MBq) | tissue uptake at 1 h ([2]; spleen, 0.1 MBq) | tissue uptake at 2 h ([2]; spleen, 0.1 MBq) | tissue to tissue ratio at 0.5 h ([2]; tumor and blood, 0.1 MBq) | tissue to tissue ratio at 1 h ([2]; tumor and blood, 0.1 MBq) | tissue to tissue ratio at 2 h ([2]; tumor and blood, 0.1 MBq) | tissue to tissue ratio at 0.5 h ([2]; tumor and liver, 0.1 MBq) | tissue to tissue ratio at 1 h ([2]; tumor and liver, 0.1 MBq) | tissue to tissue ratio at 2 h ([2]; tumor and liver, 0.1 MBq) | tissue to tissue ratio at 0.5 h ([2]; tumor and lung) | tissue to tissue ratio at 1 h ([2]; tumor and lung) | tissue to tissue ratio at 2 h ([2]; tumor and lung) | tissue to tissue ratio at 0.5 h ([2]; tumor and muscle) | tissue to tissue ratio at 1 h ([2]; tumor and muscle) | further results |
| --- | --- | --- | --- | --- | --- | --- | --- | --- | --- | --- | --- | --- | --- | --- | --- | --- | --- | --- | --- | --- | --- |
| N=C(N)NCCC[C@@H]1NC(=O)[C@H](CCCCNC(=O)[C@H](CC(=O)O)NC(=O)[C@H](CC(=O)O)NC(=O)[C@H](CC(=O)O)NC(=O)CC[C@H](NC(=O)CCOCCOCCOCCOCCNC(=O)c2ccc(NN)nc2)C(=O)N[C@@H](CC(=O)O)C(=O)N[C@@H](CC(=O)O)C(=O)N[C@@H](CC(=O)O)C(=O)NCCCC[C@@H]2NC(=O)[C@@H](Cc3ccccc3)NC(=O)[C@H](CC(=O)O)NC(=O)CNC(=O)[C@H](CCCNC(=N)N)NC2=O)NC(=O)[C@@H](Cc2ccccc2)NC(=O)[C@H](CC(=O)O)NC(=O)CNC1=O [^99mTc-P6D-RGD2, [^99mTc(HYNIC-P6D-RGD2)(tricine)(TPPTS)], metal not drawn] | 2.05 ± 0.28 %ID/g | 1.85 ± 0.2 %ID/g | 1.11 ± 0.42 %ID/g | 1.79 ± 0.2 %ID/g | 1.59 ± 0.25 %ID/g | 0.79 ± 0.23 %ID/g | 2.6 ± 0.37 %ID/g | 2.58 ± 0.46 %ID/g | 2.4 ± 0.37 %ID/g | 2.5 ± 0.33 | 6.5 ± 0.58 | 6.98 ± 4.06 | 0.65 ± 0.15 | 0.87 ± 0.17 | 0.84 ± 0.18 | 1.19 ± 0.35 | 1.68 ± 0.1 | 2.41 ± 0.73 | 1.97 ± 0.53 | 2 ± 0.36 | Initial blood radioactivity level, fold higher than ^99mTc-3P-RGD2 [1, 5]: ~3 ×; Initial blood radioactivity level, fold higher than ^99mTc-P6G-RGD2 [1, 5]: ~5 ×; Integrin αvβ3 specificity of tumor uptake (blocking experiment) ([1]; 60 min p.i., with/without coinjection of excess RGD2 (350 μg/mouse or 14 mg/kg)): integrin αvβ3-specific; tissue uptake at 1 h ([2]; blood, 14 mg/kg): 0.23 ± 0.01 %ID/g; tissue uptake at 1 h ([2]; brain, 14 mg/kg): 0.02 ± 0.01 %ID/g; tissue uptake at 1 h ([2]; eyes, 14 mg/kg): 0.23 ± 0.1 %ID/g; tissue uptake at 1 h ([2]; heart, 14 mg/kg): 0.2 ± 0.07 %ID/g; tissue uptake at 1 h ([2]; intestine, 14 mg/kg): 0.22 ± 0.11 %ID/g; tissue uptake at 1 h ([2]; kidneys, 14 mg/kg): 23.9 ± 3.61 %ID/g; tissue uptake at 1 h ([2]; liver, 14 mg/kg): 0.28 ± 0.04 %ID/g; tissue to tissue ratio at 1 h ([2]; tumor and lung, 14 mg/kg): 1.1 ± 0.13; tissue to tissue ratio at 2 h ([2]; tumor and muscle): 3.3 ± 1.24; tissue uptake at 0.5 h ([2]; tumor, 0.1 MBq): 2.85 ± 0.55 %ID/g; tissue uptake at 1 h ([2]; tumor, 0.1 MBq): 3.13 ± 0.47 %ID/g; tissue uptake at 2 h ([2]; tumor, 0.1 MBq): 2.45 ± 0.9 %ID/g; Time remained stable in the kit matrix postlabeling [3]: more than 6 h |
| N=C(N)NCCC[C@@H]1NC(=O)[C@H](CCCCNC(=O)CNC(=O)CNC(=O)CNC(=O)CC[C@H](NC(=O)CCOCCOCCOCCOCCNC(=O)c2ccc(NN)nc2)C(=O)NCC(=O)NCC(=O)NCC(=O)NCCCC[C@@H]2NC(=O)[C@@H](Cc3ccccc3)NC(=O)[C@H](CC(=O)O)NC(=O)CNC(=O)[C@H](CCCNC(=N)N)NC2=O)NC(=O)[C@@H](Cc2ccccc2)NC(=O)[C@H](CC(=O)O)NC(=O)CNC1=O [^99mTc-P6G-RGD2, [^99mTc(HYNIC-P6G-RGD2)(tricine)(TPPTS)], metal not drawn] | 4.38 ± 0.55 %ID/g | 3.83 ± 0.56 %ID/g | 2.81 ± 0.36 %ID/g | 1.75 ± 0.24 %ID/g | 1.68 ± 0.33 %ID/g | 0.83 ± 0.11 %ID/g | 3.08 ± 0.88 %ID/g | 2.68 ± 0.57 %ID/g | 2.31 ± 0.27 %ID/g | 14.1 ± 1.25 | 15.6 ± 2.79 | 41.8 ± 5.13 | 2.95 ± 0.33 | 2.86 ± 0.3 | 3.21 ± 0.53 | 2.07 ± 0.15 | 2.35 ± 0.24 | 2.71 ± 0.12 | 5.04 ± 0.68 | 5.09 ± 0.51 | Tumor uptake on the basis of SPECT quantification (U87MG glioma xenografts): ~8.2 %ID/cm^3; tissue to tissue ratio at 2 h ([2]; tumor and muscle): 9.42 ± 1.25; tissue uptake at 0.5 h ([2]; tumor, 0.1 MBq): 8.85 ± 0.67 %ID/g; tissue uptake at 1 h ([2]; tumor, 0.1 MBq): 8.17 ± 1.1 %ID/g; tissue uptake at 2 h ([2]; tumor, 0.1 MBq): 7.82 ± 0.76 %ID/g; Time remained stable in the kit matrix postlabeling [3]: more than 6 h; tissue uptake per volume at 1 h [4]: 3.5 %ID/mL |
